Results: ChEMBL document CHEMBL1133709, “Acyclic analogues of deoxyadenosine 3',5'-bisphosphates as P2Y(1) receptor antagonists” (J Med Chem, 2000)
Calls of active or inactive are those of the source. No cut-off for these calls is given here.

Columns and labels:
[1] = test system: Meleagris gallopavo; assay: Antagonism of PLC stimulation elicited by 30(nM) 2-Me SADP in turkey RBC; type: functional; design: concentration or dose not given beside the values; details: dose or concentration not given here
In short: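 Turkey erythrocytes labeled 18–24 h with 2-[3H]myo-inositol at 37 °C; ghost membranes with 1 μM GTPγS and test compound combined with 30 nM 2-MeSADP, 5 min at 30 °C, Hepes pH 7.0. [3H]inositol phosphates separated by anion exchange. IC50 for 50% inhibition of agonist response; at least three experiments, different membrane preparations, duplicate or triplicate assays.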

[2] = biological target: P2Y purinoceptor 1 (Meleagris gallopavo) (UniProt P49652); assay: P2Y purinoceptor 1 mediated PLC stimulation in turkey RBC, NE represents no effect
In short: (§1)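 Compound alone added to [3H]inositol-labeled turkey erythrocyte ghosts (~175 μg protein) with 1 μM GTPγS in Hepes pH 7.0 medium, 5 min at 30 °C. Total [3H]inositol phosphates quantified by anion-exchange chromatography. EC50 from four-parameter logistic fit, 3–8 independent curves. Efficacy relative to a maximal 2-MeSADP concentration in the same experiment; NE = no effect at 100 μM.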

[3] = Antagonism of PLC stimulation elicited by 10(nM) 2-Me SADP in turkey RBC; type: functional, Meleagris gallopavo
[4] = test system: Meleagris gallopavo; assay: Tested in vitro for effective concentration required for stimulation of phospholipase C (PLC) against [3H]inositol labeled Turkey Erythrocyte P2Y purinoceptor 1; type: functional; in short: as §1
[5] = biological target: P2Y purinoceptor 1 (Meleagris gallopavo) (UniProt P49652); assay: In vitro agonistic activity was determined for stimulation of PLC at Turkey erythrocyte P2Y purinoceptor 1; type: functional; in short: as §1

P2Y purinoceptor 1 (Meleagris gallopavo), sequence (P49652 whole entry): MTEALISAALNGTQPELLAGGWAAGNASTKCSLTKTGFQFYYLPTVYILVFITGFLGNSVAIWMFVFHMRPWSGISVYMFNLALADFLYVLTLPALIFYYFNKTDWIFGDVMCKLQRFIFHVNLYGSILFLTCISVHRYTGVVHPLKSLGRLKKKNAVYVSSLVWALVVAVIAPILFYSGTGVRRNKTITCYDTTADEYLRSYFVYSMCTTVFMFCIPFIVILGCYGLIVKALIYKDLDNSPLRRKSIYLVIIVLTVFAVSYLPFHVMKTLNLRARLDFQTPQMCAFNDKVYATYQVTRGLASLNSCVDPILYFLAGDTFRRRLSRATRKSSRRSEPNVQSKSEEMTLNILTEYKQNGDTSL

Structure (SMILES)	PLC stimulation [2]	IC50 [3]	EC50 [4]	Increase [5]	inhibition [1]
CNc1ncnc2c1ncn2C/C=C\CC(COP(=O)(O)O)COP(=O)(O)O (stereo in doubt; 16) [listing 1 of 2 here]	inactive	–	–	–	54%
CNc1ncnc2c1ncn2C/C=C\CC(COP(=O)(O)O)COP(=O)(O)O (stereo in doubt; 15) [listing 1 of 2 here]	–	> 50 µM	–	–	–
CNc1ncnc2c1ncn2C/C=C\CC(COP(=O)(O)O)COP(=O)(O)O (stereo in doubt; 15) [listing 2 of 2 here]	inactive	–	–	–	77%
CNc1nc(Cl)nc2c1ncn2CC(=O)N(CCOP(=O)(O)O)CCOP(=O)(O)O	inactive	14 µM	–	–	89%
CNc1ncnc2c1ncn2CCCC(COP(=O)(O)O)COP(=O)(O)O	inactive	> 30 µM	–	–	68%
Nc1nc(Cl)nc2c1ncn2CCC(COP(=O)(O)O)COP(=O)(O)O	inactive	7.57 µM	–	–	94%
CNc1ncnc2c1ncn2CCCCC(COP(=O)(O)O)COP(=O)(O)O	inactive	> 50 µM	–	–	65%
Nc1ncnc2c1ncn2[C@H]1C[C@H](OP(=O)(O)O)[C@@H](COP(=O)(O)O)O1	–	5.76 µM	6.29 µM	–	87%
Nc1ncnc2c1ncn2CCC(COP(=O)(O)O)COP(=O)(O)O	inactive	> 50 µM	–	–	63%
CNc1ncnc2c1ncn2[C@H]1C[C@H](OP(=O)(O)O)[C@@H](COP(=O)(O)O)O1	inactive	–	–	–	–
CNc1nc(Cl)nc2c1ncn2CC(=O)Nc1cc(CP(=O)(O)O)cc(CP(=O)(O)O)c1	inactive	15.5 µM	–	–	94%
CNc1ncnc2c1ncn2C/C=C\CC(COP(=O)(O)O)COP(=O)(O)O (stereo in doubt; 16) [listing 2 of 2 here]	–	100 µM	–	–	–
CNc1ncnc2c1ncn2CCCCCC(COP(=O)(O)O)COP(=O)(O)O	inactive	100 µM	–	–	56%

The next lines start with results.

PLC stimulation [2]	IC50 [3]	EC50 [4]	Increase [5]	Structure (SMILES)	inhibition [1]
inactive	1.6 µM	–	–	CNc1ncnc2c1ncn2CCC(COP(=O)(O)O)COP(=O)(O)O	100%
–	2.53 µM	7.21 µM	27%	Nc1ncnc2c1ncn2[C@@H]1C[C@H](COP(=O)(O)O)[C@H](OP(=O)(O)O)C1	73%
inactive	0.206 µM	–	–	CNc1nc(Cl)nc2c1ncn2[C@H]1C[C@H](OP(=O)(O)O)[C@@H](COP(=O)(O)O)O1	95%
inactive	0.206 µM	–	–	CNc1nc(Cl)nc2c1ncn2[C@@H]1C[C@H](COP(=O)(O)O)[C@H](OP(=O)(O)O)C1	95%
inactive	0.84 µM	–	–	CNc1nc(Cl)nc2c1ncn2CCC(COP(=O)(O)O)COP(=O)(O)O	99%
inactive	0.331 µM	–	–	CNc1ncnc2c1ncn2[C@@H]1C[C@H](COP(=O)(O)O)[C@H](OP(=O)(O)O)C1	99%
